A word on the MIC: it is the lowest concentration that inhibits growth of the organism. Read a high MIC as weaker potency.

Values after ≈ are worked out from the molar mass of the structure shown. Active and inactive are the calls of the source. No cut-off for these calls is given here.

In assay [1] the test system is Candida albicans. The assay can be described thus: Antifungal activity against Candida albicans ATCC 10231 after 24 hrs by agar dilution method. In kind it is functional. The method in brief: (§1)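 Agar dilution on Sabouraud glucose agar with 2-fold dilutions from 128 to 0.5 μg/mL and final DMSO below 2% (v/v). Inocula were spotted with a 0.005 mL loop: C. albicans at 10^5 cells/mL and filamentous fungi at 10^6 spores/mL. Plates were incubated at 29 °C in duplicate, for 24 h (C. albicans, A. niger) or 72 h (dermatophytes).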
Background: In agar dilution, organisms are placed on agar that contains the substance at set levels.

Assay [2] has as its system Trichophyton mentagrophytes. Put plainly: Antifungal activity against Trichophyton mentagrophytes ATCC 28185 after 72 hrs by agar dilution method. It is filed as functional. The conditions noted are these: ATCC 28185, 72 h. The method in brief:
as §1

Assay [3] relates to Trichophyton rubrum. Put plainly: Antifungal activity against Trichophyton rubrum ATCC 28188 after 72 hrs by agar dilution method. In kind it is functional. The conditions noted are these: ATCC 28188, 72 h. An outline of the steps:
as §1

Assay [4] has as its system Aspergillus niger. Put plainly: Antifungal activity against Aspergillus niger ATCC 10335 after 24 hrs by agar dilution method. In kind it is functional. The settings on record: ATCC 10335, 24 h. The method in brief: as §1
The test system of assay [5] is Staphylococcus aureus. Put plainly: Antibacterial activity against methicillin-sensitive Staphylococcus aureus ATCC 6358 after 24 hrs by broth microdilution method. It is filed as functional. The settings on record: ATCC 6358, 24 h. An outline of the steps:
(§2)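 Strains were kept on Mueller-Hinton agar at 4 °C and grown in MH broth at 37 °C for 18 h. Broth microdilution followed NCCLS, with serial dilutions over 0.125–128 μg/mL and an inoculum of 10^5 CFU/mL set by the 0.5 McFarland standard. Plates were incubated at 37 °C for 24 h, then p-iodonitrotetrazolium violet (0.5 mg/mL) was added. MIC was the lowest concentration without red colour.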
(Dilution methods test growth across graded concentrations, often in twofold steps.)

Assay [6] concerns Staphylococcus aureus. Put plainly: Antibacterial activity against beta-lactamase producing methicillin-resistant Staphylococcus aureus ATCC 11632 after 24 hrs by broth microdilution method. The conditions noted are these: ATCC 11632, 24 h. It is filed as functional. An outline of the steps:
as §2

The test system of assay [7] is Staphylococcus aureus. The assay can be described thus: Antibacterial activity against methicillin-resistant Staphylococcus aureus ATCC 33591 after 24 hrs by broth microdilution method. In kind it is functional. The conditions noted are these: ATCC 33591, 24 h. The method in brief:
as §2

Assay [8] deals with Staphylococcus aureus. The assay can be described thus: Antibacterial activity against methicillin-resistant Staphylococcus aureus ATCC 43300 after 24 hrs by broth microdilution method. In kind it is functional. The settings on record: ATCC 43300, 24 h. An outline of the steps: as §2
Assay [9] relates to Escherichia coli. The assay can be described thus: Antibacterial activity against Escherichia coli ATCC 25922 at 128 ug/ml after 24 hrs by broth microdilution method. In kind it is functional, organism-based. The method in brief:
(§3)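 Strains kept on Mueller-Hinton agar at 4 °C, grown in MH broth at 37 °C for 18 h before testing. NCCLS standard broth microdilution, serial dilution over 0.125−128 μg/mL. Inoculum set to 10^5 CFU/mL by 0.5 McFarland standard. Plates incubated at 37 °C for 24 h, then p-iodonitrotetrazolium violet (0.5 mg/mL) added. Red colour marks viable cells; growth at the top concentration scored.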

Assay [10] relates to Proteus mirabilis. The assay can be described thus: Antibacterial activity against Proteus mirabilis ATCC 43071 at 128 ug/ml after 24 hrs by broth microdilution method. In kind it is functional, organism-based. The method in brief:
as §3

Assay [11] has as its system Salmonella typhi. Put plainly: Antibacterial activity against Salmonella typhi ATCC 06539 at 128 ug/ml after 24 hrs by broth microdilution method. The settings on record: Salmonella enterica subsp. enterica serovar Typhi. In kind it is functional, organism-based. The method in brief:
as §3

For the compound NYSTATIN, in assay [1], the minimum inhibitory concentration (MIC) worked out at 8 µg/mL.

Take `Clc1ccc(COC(Cn2ccnc2)c2ccc(Cl)cc2Cl)c(Cl)c1` (configuration not stated) [MICONAZOLE]: the MIC was 2 µg/mL (≈ 4.81 µM) in [2], 2 µg/mL (≈ 4.81 µM) in [3] and 16 µg/mL (≈ 38.4 µM) in assay [4].

For the compound `COc1cc2c(=O)onc3c2c(c1OC)-c1cccc(OC)c1[C@@H]3SCC(N)=O`, the MIC in [5] is 0.5 µg/mL (≈ 1.21 µM); in [6], 0.25 µg/mL (≈ 0.603 µM); in [7], 0.25 µg/mL (≈ 0.603 µM); in [8] it was 0.25 µg/mL (≈ 0.603 µM); in assay [2] it was 1 µg/mL (≈ 2.41 µM); in [3] it was 1 µg/mL (≈ 2.41 µM). The MIC in assay [4] was 25 µg/mL (≈ 60.3 µM); in assay [1] (ATCC 10231, 24 h), 25 µg/mL (≈ 60.3 µM). Moreover, the outcome in assay [9], in assay [10] and in assay [11] was inactive.

In the case of `Cc1onc(-c2ccccc2)c1C(=O)N[C@@H]1C(=O)N2[C@@H]1SC(C)(C)[C@@H]2C(=O)O` [OXACILLIN], the MIC in assay [5] came out at 2 µg/mL (≈ 4.98 µM); in assay [6], 32 µg/mL (≈ 79.7 µM); in assay [7], 128 µg/mL (≈ 319 µM); in [8], 128 µg/mL (≈ 319 µM).

Consider `CC1(C)S[C@@H]2[C@H](NC(=O)[C@H](N)c3ccccc3)C(=O)N2[C@H]1C(=O)O` [AMPICILLIN], for which the MIC was 2 µg/mL (≈ 5.72 µM) in [5], 64 µg/mL (≈ 183 µM) in assay [6], 128 µg/mL (≈ 366 µM) in assay [7] and 128 µg/mL (≈ 366 µM) in [8].

As to `O=C(N[C@H](CO)[C@H](O)c1ccc([N+](=O)[O-])cc1)C(Cl)Cl` [CHLORAMPHENICOL], the MIC in assay [5] is 1 µg/mL (≈ 3.09 µM); in [6], 2 µg/mL (≈ 6.19 µM); in assay [7] it was 2 µg/mL (≈ 6.19 µM); in assay [8], 2 µg/mL (≈ 6.19 µM).

The values above are taken from ChEMBL document CHEMBL4130579, “Sulfur-Containing Aristoloxazines and Other Constituents of the Roots of Aristolochia orbicularis” (2017).
